Results reported in ChEMBL document CHEMBL3739347, “Tubulin modulating antifungal and antiproliferative pyrazinone derivatives” (Bioorg Med Chem, 2016).

Experiments:
Type in all cases: functional
Botrytis cinerea [1] = experiment: Antifungal activity against Botryotinia fuckeliana infected in orange pixie tomato seedlings at 40 ppm relative to control
Outline: (§1)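 Orange Pixie tomato seedlings sprayed to run-off with test suspension, then inoculated next day with a Botryotinia fuckeliana spore suspension. Kept saturated at 20 °C for 48 h, then 1 more day at 24 °C in a growth chamber before rating. Rates in ppm. Expressed as percent control relative to untreated control plants.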

Puccinia triticina [2] = experiment: Antifungal activity against Puccinia recondita f. sp. tritici infected in wheat seedlings at 10 ppm relative to control
Outline: (§2)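 Test suspension sprayed to run-off on Stevens wheat seedlings. Next day inoculated with a Puccinia recondita f. sp. tritici spore suspension. Held 24 h in a saturated atmosphere at 20 °C, then 7 days in a 20 °C growth chamber before disease rating. Rates in ppm. Given as percent control versus untreated control plants.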

Parastagonospora nodorum [3] = experiment: Antifungal activity against Stagonospora nodorum infected in wheat seedlings at 40 ppm relative to control
Outline: (§3)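 Wheat seedlings, treated the day before, inoculated with a Stagonospora nodorum spore suspension. Held in a saturated atmosphere at 20 °C for 48 h, then 5 days in a growth chamber at 22 °C, then disease rated. Rates in ppm. Scored as percent control relative to untreated control plants.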

Botrytis cinerea [4] = experiment: Antifungal activity against Botryotinia fuckeliana infected in orange pixie tomato seedlings at 10 ppm relative to control; outline: as §1
Puccinia triticina [5] = experiment: Antifungal activity against Puccinia recondita f. sp. tritici infected in wheat seedlings at 2 ppm relative to control; outline: as §2
Parastagonospora nodorum [6] = experiment: Antifungal activity against Stagonospora nodorum infected in wheat seedlings at 10 ppm relative to control; outline: as §3
Puccinia triticina [7] = experiment: Antifungal activity against Puccinia recondita f. sp. tritici infected in wheat seedlings at 40 ppm relative to control; outline: as §2
Parastagonospora nodorum [8] = experiment: Antifungal activity against Stagonospora nodorum infected in wheat seedlings at 2 ppm relative to control; outline: as §3
Botrytis cinerea [9] = experiment: Antifungal activity against Botryotinia fuckeliana infected in orange pixie tomato seedlings at 2 ppm relative to control; outline: as §1
Botrytis cinerea [10] = experiment: Antifungal activity against Botryotinia fuckeliana infected in orange pixie tomato seedlings at 200 ppm relative to control; outline: as §1
Puccinia triticina [11] = experiment: Antifungal activity against Puccinia recondita f. sp. tritici infected in wheat seedlings at 200 ppm relative to control; outline: as §2
Parastagonospora nodorum [12] = experiment: Antifungal activity against Stagonospora nodorum infected in wheat seedlings at 200 ppm relative to control; outline: as §3

Structure (SMILES) | Activity (Botrytis cinerea [1]) [%] | Activity (Puccinia triticina [2]) [%] | Activity (Parastagonospora nodorum [3]) [%] | Activity (Botrytis cinerea [4]) [%] | Activity (Puccinia triticina [5]) [%] | Activity (Parastagonospora nodorum [6]) [%] | Activity (Puccinia triticina [7]) [%] | Activity (Parastagonospora nodorum [8]) [%] | Activity (Botrytis cinerea [9]) [%] | Activity (Botrytis cinerea [10]) [%] | Activity (Puccinia triticina [11]) [%] | Activity (Parastagonospora nodorum [12]) [%]
O=c1c(-n2cccn2)nc(Cl)c(-c2c(F)cc(F)cc2F)n1-c1ccccc1Cl | 100 | 100 | 100 | 100 | 97 | 94 | 100 | 0 | 99 | – | – | –
CC(C)Cn1c(-c2c(F)cccc2F)c(Cl)nc(-c2cccnc2)c1=O | 0 | 0 | 0 | 0 | 0 | 0 | 0 | 0 | 0 | – | – | –
CC[C@H](C)Cn1c(-c2c(F)cccc2F)c(Cl)nc(-n2ccnn2)c1=O | 81 | 67 | 0 | 33 | – | 0 | 67 | – | – | 98 | 73 | 73
Cc1nc(-n2cccn2)c(=O)n(CC(C)C)c1-c1c(F)cccc1F | 100 | 92 | 98 | 99 | 0 | 0 | 100 | 0 | 0 | – | – | –
CC(C)Cn1c(C2CCCC2)c(Cl)nc(-n2cccn2)c1=O | 99 | – | 0 | – | – | – | 91 | – | – | 100 | 100 | 0
O=c1c(-n2cccn2)nc(Cl)c(-c2c(F)cc(F)cc2F)n1CC(F)(F)C(F)(F)F | 100 | 99 | 100 | 100 | 91 | 89 | 100 | 0 | 99 | – | – | –
CC[C@H](C)Cn1c(-c2c(F)cccc2F)c(Cl)nc(C(=O)NC)c1=O | 99 | 74 | 51 | 90 | 0 | 0 | 99 | 0 | 57 | – | – | –
CC(C)Cn1c(-c2c(F)cccc2F)cnc(-n2cccn2)c1=O | – | 0 | 0 | – | – | 0 | 0 | – | – | – | 98 | 0
O=c1c(-n2cccn2)nc(Cl)c(-c2c(F)cc(F)cc2F)n1CC(F)(F)C(F)(F)C(F)(F)F | 100 | 96 | 99 | 99 | 68 | 78 | 99 | 0 | 38 | – | – | –
O=c1c(-n2cccn2)nc(Cl)c(-c2c(F)cc(F)cc2F)n1C1CCCCC1 | 99 | 89 | 99 | 99 | – | 73 | 97 | – | – | 99 | 99 | 100
CC(C)Cn1c(C(C)(C)C)c(Cl)nc(-n2cccn2)c1=O | 0 | – | 0 | – | – | – | 0 | – | – | 0 | 0 | 0
CC(C)Cn1c(C2CC2)c(Cl)nc(-n2cccn2)c1=O | 0 | – | 0 | – | – | – | 0 | – | – | 0 | 0 | 0
CC(C)Cn1c(C(C)C)c(Cl)nc(-n2cccn2)c1=O | 99 | – | 0 | – | – | – | 18 | – | – | 99 | 98 | 0
O=c1c(-n2cccn2)nc(Cl)c(-c2c(F)cc(F)cc2F)n1-c1cccc(Cl)c1 | 100 | 99 | 99 | 99 | 86 | 99 | 100 | 73 | 97 | – | – | –
CC[C@H](C)Cn1c(-c2c(F)cccc2F)c(Cl)nc(-n2nccn2)c1=O | 0 | – | 0 | – | – | – | 19 | – | – | 97 | 86 | 0
CC[C@H](C)Cn1c(-c2c(F)cccc2F)c(Cl)nc(C#N)c1=O | 99 | – | 0 | – | – | – | 74 | – | – | 99 | 96 | 0
C=CCn1c(-c2c(F)cc(F)cc2F)c(Cl)nc(-n2cccn2)c1=O | 99 | 89 | 100 | 99 | 0 | 97 | 99 | 0 | 70 | – | – | –
CC(C)Cn1c(-c2c(F)cccc2F)c(Cl)nc(-c2nccs2)c1=O | 0 | 0 | 0 | 0 | 0 | 0 | 0 | 0 | 0 | – | – | –
CC(C)Cn1c(-c2c(F)ccc(F)c2F)c(Cl)nc(-n2cccn2)c1=O | 100 | 99 | 100 | 98 | 32 | 87 | 100 | 0 | 94 | – | – | –
CC[C@H](C)Cn1c(-c2c(F)cccc2F)c(Cl)nc(C(N)=O)c1=O | 99 | 99 | 95 | 97 | 80 | 0 | 100 | 0 | 92 | – | – | –
CC[C@H](C)Cn1c(-c2c(F)cccc2F)c(Cl)nc(-n2cncn2)c1=O | 100 | – | 94 | – | – | – | 98 | – | – | 100 | 98 | 100
Cc1ccn(-c2nc(Cl)c(-c3c(F)cccc3F)n(CC(C)C)c2=O)n1 | 100 | 94 | 95 | 100 | 25 | 0 | 100 | 0 | 95 | – | – | –
O=c1c(-n2cccn2)nc(Cl)c(-c2c(F)cc(F)cc2F)n1-c1ccc(Cl)cc1 | 99 | 100 | 100 | 99 | 96 | 100 | 100 | 78 | 92 | – | – | –
CC(Cn1c(-c2c(F)cc(F)cc2F)c(Cl)nc(-n2cccn2)c1=O)C(F)(F)F (centres undefined) | 99 | 100 | 100 | 99 | 92 | 0 | 100 | 0 | 99 | – | – | –
CCCCn1c(-c2c(F)cc(F)cc2F)c(Cl)nc(-n2cccn2)c1=O | 100 | 88 | 100 | 0 | 26 | 98 | 100 | 0 | 0 | – | – | –
CC(C)Cn1c(-c2c(F)cccc2F)c(Cl)nc(-c2ccccn2)c1=O | 99 | – | 0 | – | – | – | 85 | – | – | 100 | 99 | 99
O=c1c(-n2cccn2)nc(Cl)c(-c2c(F)cc(F)cc2F)n1-c1ccccc1 | 100 | 87 | 99 | 100 | 45 | 98 | 99 | 60 | 100 | – | – | –
CC(C)Cn1c(-c2c(F)cccc2F)c(Cl)nc(-c2ccncc2)c1=O | 0 | 0 | 0 | 0 | 0 | 0 | 0 | 0 | 0 | – | – | –
O=c1c(-n2cccn2)nc(Cl)c(-c2c(F)cc(F)cc2F)n1CC1CC1 | 99 | 100 | 100 | 98 | 80 | 100 | 100 | 0 | 98 | – | – | –
